The source made the active and inactive calls. No cut-off for these calls is given here.
Experiments:
HeLa = assay: Growth inhibition in human HeLa cells after 72 hrs by trypan blue dye-based assay; format: functional
In short: (§1)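 Three human tumour lines were used: HeLa (cervix adenocarcinoma), A-431 (epidermoid/squamous carcinoma) and MSTO-211H (biphasic mesothelioma). GI50 is the µM concentration giving 50% cell death relative to the untreated control culture. Ellipticine was run as reference.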

MSTO-211H = assay: Growth inhibition in human MSTO-211H cells after 72 hrs by trypan blue dye-based assay; format: functional; in short: as §1
A-431 = assay: Growth inhibition in human A431 cells after 72 hrs by trypan blue dye-based assay; format: functional; details: A-431, 72 h; in short: as §1
Salmon testes DNA [1] = assay: Binding affinity to salmon DNA at compound to DNA ratio of 0.02 to 0.04 by linear flow dichroism analysis; format: nucleic-acid assay; details: Salmonidae
[2] = molecular target: DNA topoisomerase 2-alpha (Homo sapiens) (UniProt P11388); assay: Inhibition of recombinant human topoisomerase 2alpha assessed as decrease in relaxation of supercoiled pBR322 DNA after 60 mins by ethidium bromide staining based agarose gel electrophoresis method
Chain of DNA topoisomerase 2-alpha (Homo sapiens) (P11388 whole entry): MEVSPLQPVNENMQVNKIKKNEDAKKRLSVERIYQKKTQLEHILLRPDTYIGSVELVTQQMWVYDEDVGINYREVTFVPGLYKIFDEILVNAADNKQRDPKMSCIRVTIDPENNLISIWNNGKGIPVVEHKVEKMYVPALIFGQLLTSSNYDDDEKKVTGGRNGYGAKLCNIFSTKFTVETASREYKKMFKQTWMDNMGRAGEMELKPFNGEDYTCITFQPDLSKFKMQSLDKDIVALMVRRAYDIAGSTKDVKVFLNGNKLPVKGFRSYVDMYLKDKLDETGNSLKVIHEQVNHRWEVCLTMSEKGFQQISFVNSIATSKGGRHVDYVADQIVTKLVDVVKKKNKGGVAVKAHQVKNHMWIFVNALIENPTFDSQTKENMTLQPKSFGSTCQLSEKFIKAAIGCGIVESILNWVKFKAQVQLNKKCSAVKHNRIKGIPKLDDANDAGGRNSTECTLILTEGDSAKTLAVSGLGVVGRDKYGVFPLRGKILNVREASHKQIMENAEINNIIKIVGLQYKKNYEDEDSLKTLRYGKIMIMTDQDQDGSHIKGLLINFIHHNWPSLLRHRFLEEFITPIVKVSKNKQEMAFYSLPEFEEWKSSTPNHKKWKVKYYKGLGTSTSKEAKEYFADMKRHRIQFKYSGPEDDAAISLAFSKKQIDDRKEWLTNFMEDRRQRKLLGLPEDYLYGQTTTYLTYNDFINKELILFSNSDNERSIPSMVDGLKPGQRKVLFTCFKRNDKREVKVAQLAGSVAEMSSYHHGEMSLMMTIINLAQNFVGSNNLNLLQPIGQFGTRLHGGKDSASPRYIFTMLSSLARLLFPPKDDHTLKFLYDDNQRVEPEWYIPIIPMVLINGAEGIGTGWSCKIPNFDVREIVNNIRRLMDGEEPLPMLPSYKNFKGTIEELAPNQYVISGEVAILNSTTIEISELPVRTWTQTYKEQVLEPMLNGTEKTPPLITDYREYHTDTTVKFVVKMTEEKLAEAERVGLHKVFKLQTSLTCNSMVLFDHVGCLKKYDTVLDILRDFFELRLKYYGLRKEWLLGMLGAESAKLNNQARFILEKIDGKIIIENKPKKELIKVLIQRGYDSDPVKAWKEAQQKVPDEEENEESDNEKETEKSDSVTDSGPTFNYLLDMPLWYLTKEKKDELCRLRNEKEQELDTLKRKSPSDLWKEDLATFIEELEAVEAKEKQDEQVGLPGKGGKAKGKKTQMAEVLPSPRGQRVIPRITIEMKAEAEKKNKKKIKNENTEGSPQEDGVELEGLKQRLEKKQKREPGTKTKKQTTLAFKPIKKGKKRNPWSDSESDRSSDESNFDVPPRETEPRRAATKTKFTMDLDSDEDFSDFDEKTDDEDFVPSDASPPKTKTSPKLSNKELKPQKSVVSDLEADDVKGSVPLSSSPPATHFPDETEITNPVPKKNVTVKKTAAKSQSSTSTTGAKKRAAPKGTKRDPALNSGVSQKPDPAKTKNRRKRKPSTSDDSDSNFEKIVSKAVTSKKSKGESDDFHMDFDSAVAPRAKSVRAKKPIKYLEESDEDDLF
In short: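 Topo II was incubated with supercoiled pBR322 DNA, with or without compound at a series of µM concentrations. Read-out is topoisomer formation from supercoiled DNA on a gel. Reference is 10 µM m-AMSA.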

[3] = molecular target: T1, DNA topoisomerase 1 (Homo sapiens) (UniProt P11387); assay: Inhibition of recombinant human topoisomerase 1 assessed as decrease in relaxation of supercoiled pBR322 DNA after 60 mins by ethidium bromide staining based agarose gel electrophoresis method
T1 sequence (whole entry): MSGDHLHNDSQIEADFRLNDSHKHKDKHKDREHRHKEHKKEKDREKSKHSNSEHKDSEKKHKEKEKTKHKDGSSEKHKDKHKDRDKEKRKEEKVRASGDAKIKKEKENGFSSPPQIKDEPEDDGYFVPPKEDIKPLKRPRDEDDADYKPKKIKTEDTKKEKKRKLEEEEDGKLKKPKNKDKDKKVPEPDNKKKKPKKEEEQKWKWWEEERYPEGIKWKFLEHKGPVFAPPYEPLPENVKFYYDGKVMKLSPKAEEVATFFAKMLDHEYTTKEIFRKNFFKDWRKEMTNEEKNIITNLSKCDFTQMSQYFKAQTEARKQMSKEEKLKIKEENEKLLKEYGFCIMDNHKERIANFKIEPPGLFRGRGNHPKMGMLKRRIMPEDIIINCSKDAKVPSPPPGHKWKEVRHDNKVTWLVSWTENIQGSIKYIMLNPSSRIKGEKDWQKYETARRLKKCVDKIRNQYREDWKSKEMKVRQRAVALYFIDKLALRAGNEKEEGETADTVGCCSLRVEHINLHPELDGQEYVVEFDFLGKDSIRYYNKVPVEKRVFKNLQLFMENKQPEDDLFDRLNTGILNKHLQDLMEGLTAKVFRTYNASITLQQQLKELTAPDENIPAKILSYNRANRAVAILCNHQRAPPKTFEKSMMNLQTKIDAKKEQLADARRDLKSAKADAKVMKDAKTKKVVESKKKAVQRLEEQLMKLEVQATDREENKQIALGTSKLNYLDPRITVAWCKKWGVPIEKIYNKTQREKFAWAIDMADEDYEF
In short: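 Human recombinant Topo I was incubated with supercoiled pBR322 DNA, with or without compound at a series of µM concentrations. Read-out is the number of relaxed topoisomers formed.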

[4] = molecular target: T1, DNA topoisomerase 1 (Homo sapiens); assay: Poison activity at recombinant human topoisomerase-1 assessed as stabilization of covalent topo-1-DNA cleavage complex by measuring nicked DNA formation at 0.5 to 50 uM using supercoiled pBR322 DNA as substrate after 60 mins by agarose gel electrophoresis method
In short: (§2)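 Cleavable-complex assay: supercoiled pBR322 DNA was incubated with Topo I, with or without compound at a series of µM concentrations. Nicked DNA formation marks covalent complex stabilisation. Reference is 0.5 µM camptothecin.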

[5] = molecular target: DNA topoisomerase 2-alpha (Homo sapiens) (UniProt P11388); assay: Poison activity at recombinant human topoisomerase-2 assessed as stabilization of covalent topo-2-DNA cleavage complex by measuring linear DNA formation at 10 uM using supercoiled pBR322 DNA as substrate after 60 mins by agarose gel electrophoresis method
In short: (§3)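 Cleavable-complex assay: supercoiled pBR322 DNA was incubated with Topo II, with or without compound at a series of µM concentrations. Enzyme-mediated linear DNA marks cleavage-complex stabilisation. Reference poison is 10 µM m-AMSA.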

Salmon testes DNA [6] = assay: Binding affinity to salmon DNA at compound to DNA ratio of 0.08 by linear flow dichroism analysis; format: nucleic-acid assay; details: Salmonidae
Salmon testes DNA [7] = assay: Binding affinity to salmon DNA at compound to DNA ratio of 0.04 by linear flow dichroism analysis; format: nucleic-acid assay; details: Salmonidae
[8] = molecular target: T1, DNA topoisomerase 1 (Homo sapiens); assay: Poison activity at recombinant human topoisomerase-1 assessed as stabilization of covalent topo-1-DNA cleavage complex by measuring nicked DNA formation using supercoiled pBR322 DNA as substrate after 60 mins by agarose gel electrophoresis method; in short: as §2
[9] = molecular target: DNA topoisomerase 2-alpha (Homo sapiens) (UniProt P11388); assay: Poison activity at recombinant human topoisomerase-2 assessed as stabilization of covalent topo-2-DNA cleavage complex by measuring linear DNA formation up to 50 uM using supercoiled pBR322 DNA as substrate after 60 mins by agarose gel electrophoresis method; in short: as §3

| SMILES | GI50 (HeLa) | GI50 (MSTO-211H) | GI50 (A-431) | Activity (Salmon testes DNA [1]) | inhibition [2] | inhibition [3] | Activity [4] | Activity [5] | Activity (Salmon testes DNA [6]) | Activity (Salmon testes DNA [7]) | Activity [8] | Activity [9] |
| --- | --- | --- | --- | --- | --- | --- | --- | --- | --- | --- | --- | --- |
| Cc1c2ccncc2c(C)c2c1[nH]c1ccccc12 [ELLIPTECINE] | 470 nM | 770 nM | 650 nM | Active |  |  |  |  |  |  |  |  |
| COc1ccc2c(c1)c1sc3cc(Cl)ccc3c(=O)c1n2CCN(C)C | 2790 nM | 2960 nM | 2670 nM |  | Dose-dependent effect | Dose-dependent effect | inactive | Active | Active |  |  |  |
| CCN(CC)CCn1c2cc(OC)c(OC)cc2c2sc3ccccc3c(=O)c21 | 1770 nM | 700 nM | 1110 nM |  | Dose-dependent effect | Dose-dependent effect | Active | Active |  | Active |  |  |
| COc1cc2c3sc4cc(Cl)ccc4c(=O)c3n(CCN(C)C)c2cc1OC | 3540 nM | 1820 nM | 3190 nM |  | Dose-dependent effect | Dose-dependent effect | inactive | Active |  | Active |  |  |
| CCN(CC)CCn1c2cc(OC)c(OC)cc2c2sc3cc(OC)ccc3c(=O)c21 | 1750 nM | 360 nM | 670 nM |  | Dose-dependent effect | Dose-dependent effect | inactive | Active |  | Active |  |  |
| CCN(CC)CCn1c2ccc(Cl)cc2c2sc3ncccc3c(=O)c21 | 4200 nM | 1420 nM | 1790 nM |  | Dose-dependent effect | Dose-dependent effect | inactive | Active |  | Active |  |  |
| COc1ccc2c(c1)c1sc3ncccc3c(=O)c1n2CCN(C)C | 2710 nM | 750 nM | 1420 nM |  | Dose-dependent effect | Dose-dependent effect | inactive | Active |  | Active |  |  |
| CN(C)CCn1c2ccc(Cl)cc2c2sc3ncccc3c(=O)c21 | 3020 nM | 2360 nM | 2000 nM |  | Dose-dependent effect | Dose-dependent effect | inactive | Active |  | Active |  |  |
| COc1cc(NS(C)(=O)=O)ccc1Nc1c2ccccc2nc2ccccc12 |  |  |  |  |  |  |  | Active |  |  |  |  |
| CCN(CC)CCn1c2cc(OC)c(OC)cc2c2sc3cc(Cl)ccc3c(=O)c21 | 4550 nM | 2370 nM | 2220 nM |  | Dose-dependent effect | Dose-dependent effect | inactive | Active |  | Active |  |  |
| CCN(CC)CCn1c2ccc(OC)cc2c2sc3cc(Cl)ccc3c(=O)c21 | 3210 nM | 4190 nM | 5440 nM |  | Dose-dependent effect | Dose-dependent effect | inactive | Active | Active |  |  |  |
| CN(C)CCn1c2ccccc2c2sc3ncccc3c(=O)c21 | 1550 nM | 1080 nM | 540 nM |  | Dose-dependent effect | Dose-dependent effect | inactive | Active |  | Active |  |  |
| CCN(CC)CCn1c2ccccc2c2sc3ncccc3c(=O)c21 | 2570 nM | 1330 nM | 470 nM |  | Dose-dependent effect | Dose-dependent effect | inactive | Active |  | Active |  |  |
| COc1ccc2c(c1)c1sc3ccccc3c(=O)c1n2CCN(C)C | 5810 nM | 2370 nM | 2240 nM |  | Dose-dependent effect | Dose-dependent effect | inactive | Active | Active |  |  |  |
| CCN(CC)CCn1c2cc(OC)c(OC)cc2c2sc3ncccc3c(=O)c21 | 6930 nM | 620 nM | 2670 nM |  | Dose-dependent effect | Dose-dependent effect | Active | Active |  | Active |  |  |
| COc1cc2c3sc4ncccc4c(=O)c3n(CCN(C)C)c2cc1OC | 1700 nM | 350 nM | 710 nM | Active | Dose-dependent effect | Dose-dependent effect | Active |  |  |  | Dose-dependent effect | inactive |
| CCN(CC)CCn1c2ccc(OC)cc2c2sc3ncccc3c(=O)c21 | 2610 nM | 700 nM | 1900 nM |  | Dose-dependent effect | Dose-dependent effect | inactive | Active |  | Active |  |  |
| CCN(CC)CCn1c2ccc(Cl)cc2c2sc3cc(Cl)ccc3c(=O)c21 | 4310 nM | 2990 nM | 3290 nM |  | Dose-dependent effect | Dose-dependent effect | inactive | Active | Active |  |  |  |
| CN(C)CCn1c2ccc(Cl)cc2c2sc3cc(Cl)ccc3c(=O)c21 | 2660 nM | 1640 nM | 1760 nM |  | Dose-dependent effect | Dose-dependent effect | inactive | Active | Active |  |  |  |
| CCN(CC)CCn1c2ccc(OC)cc2c2sc3ccccc3c(=O)c21 | 2790 nM | 1610 nM | 2080 nM |  | Dose-dependent effect | Dose-dependent effect | inactive | Active | Active |  |  |  |
| COc1ccc2c(=O)c3c(sc2c1)c1cc(OC)c(OC)cc1n3CCN(C)C | 740 nM | 440 nM | 480 nM |  | Dose-dependent effect | Dose-dependent effect | inactive | Active |  | Active |  |  |

From ChEMBL document CHEMBL4400511, “Benzothiopyranoindole- and pyridothiopyranoindole-based antiproliferative agents targeting topoisomerases” (2019)
